Screening data (PubChem BioAssay)
NR3A LBD binder: NR3A (human) ligand-binding domain modulation. NR3A LBD differential scanning fluorimetry, Tm shift; 0% = protein alone, 100% = glycine-bound protein. Tm shift relative to glycine control, % at 25 µM. 340,000 compounds, 2.5% hits. AID 1259313;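 active = melting temperature shift of at least 10% of the positive control shift, at one fixed dose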
SENP1 inh: inhibitors of human SENP1 SUMO protease catalytic domain. Q9P0U3. recombinant SENP1 catalytic domain, CyPet-SUMO1-YPet FRET cleavage. inhibition, % at 10 µM. 360,000 compounds, 0.21% hits. AID 624204;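 active = inhibition at least 30% at 10 µM, raw YFP signal under a set limit, fluorescence ratio 0.5 to 1.5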;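 note: 0% = enzyme with DMSO and 100% = no enzyme wells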
Target sequence (Q9P0U3 419-644 limits assumed): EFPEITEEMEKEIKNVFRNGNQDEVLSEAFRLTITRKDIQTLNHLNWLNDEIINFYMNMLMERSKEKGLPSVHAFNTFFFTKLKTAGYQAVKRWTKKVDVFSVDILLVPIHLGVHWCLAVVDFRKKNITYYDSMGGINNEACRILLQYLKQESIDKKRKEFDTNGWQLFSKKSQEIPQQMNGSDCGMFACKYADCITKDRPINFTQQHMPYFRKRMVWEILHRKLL
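Compound: 10 µM single point, 0.5% DMSO; Test system: hSENP1 catalytic domain, recombinant; Timing: 50 min reaction at room temperature; Technique: FRET, CFP and YFP emission; Control set: no-enzyme wells low, DMSO-plus-enzyme wells high control.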
ATG4B inhibitor: ATG4B (human) cysteine protease inhibition. Q9Y4P1. ATG4B cleavage of LC3-PLA2, NBD-HPC fluorescence, 1 h. inhibition, % at 8.33 µM. 340,000 compounds, 0.51% hits. AID 504462; in the data active = inhibition above about 40%
UCH37 inh: blocks the human deubiquitinase UCH37; Q9Y5K5; purified proteasome/UCH37, Ub-AMC cleavage fluorescence; inhibition, % (test concentration not listed); 330,000 compounds, 0.33% hits;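 active = mean inhibition over replicate wells above about 20%, limit read from the data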;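 note: 0% = compound-free wells with enzyme and 100% = wells lacking proteasome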
Target sequence (Q9Y5K5 whole entry, looked up): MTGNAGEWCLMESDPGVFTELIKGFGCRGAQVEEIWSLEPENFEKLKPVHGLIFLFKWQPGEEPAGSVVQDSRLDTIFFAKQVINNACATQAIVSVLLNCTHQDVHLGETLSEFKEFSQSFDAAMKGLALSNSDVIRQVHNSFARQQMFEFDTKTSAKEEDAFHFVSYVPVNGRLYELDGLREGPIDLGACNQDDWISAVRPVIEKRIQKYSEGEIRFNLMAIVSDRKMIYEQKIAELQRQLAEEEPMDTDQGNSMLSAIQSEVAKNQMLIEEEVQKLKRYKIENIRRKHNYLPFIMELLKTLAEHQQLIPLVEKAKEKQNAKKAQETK
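Test system – human UCH37 enzyme supplied as purified proteasome complex · Incubation – 30 min preincubation with enzyme, 25 min cleavage at room temperature · Detection – AMC fluorescence from Ub-AMC cleavage, excitation 355 nm, emission 460 nm · Benchmarks – no-proteasome wells (full inhibition) and compound-free wells (no inhibition)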
NadD block: NadD (S. aureus) enzyme inhibition; purified NadD enzyme, colorimetric absorbance read-out; inhibition, % at 20 µM; 360,000 compounds, 0.78% hits; AID 602399; in the data active = inhibition above about 26%
* marks the source's active call; other numbers are inactive results; · = not tested or not shown. This is a sample that favours compounds with a hit; in the whole collection about 3.6% have one here.

SMILES	NR3A LBD binder	SENP1 inh	ATG4B inhibitor	UCH37 inh	NadD block
CNc1ccc(Br)cc(C(=O)/C=C/c2cccc(OC)c2OC)c1=O	-0.9	-16.9	6.7	14.0	20.2
CCCc1n[nH]c2c1C(=NO)CC(c1ccccc1)C2 (stereo not given)	·	·	·	3.3	·
COc1ccc(NS(=O)(=O)c2cc(NC(=O)[C@@H](NC(=O)c3ccccc3)C(C)C)ccc2C)cc1	13.1*	-0.8	-0.5	0.8	0.9
CCOC(=O)c1ccc2c(c1)n(CC)c(/C=C/N(C)c1ccccc1)[n+]2CC	1.6	1.3	4.7	23.5*	1.8
COc1ccc(/C=C2\CCCC(C(=O)C(F)(F)F)=C2O)cc1	-0.2	-96.6	2.6	3.1	2.0
Nc1nonc1-n1nnc(C(=O)NN=Cc2cccc(Cl)c2)c1CN1CCCC1	·	·	·	1.6	·
Cc1ccc(-c2ccc(C=N/N=C3/NC(=O)C(CC(=O)O)S3)o2)c([N+](=O)[O-])c1 (stereo not given)	·	·	·	24.9*	·
O=C(CCn1c(=O)c2cccn2c2cccnc21)NCc1cccc(Cl)c1	10.5*	-1.6	-2.5	-7.5	-0.1
COc1ccc(C=NN2CCN(c3ccc(Cl)cc3)CC2)cc1	·	·	·	6.1	·
NS(=O)(=O)c1ccc(NC(=O)c2ccc(CNS(=O)(=O)c3cc(C(F)(F)F)ccc3Cl)cc2)cc1	29.6*	-2.7	-11.1	1.9	-4.7
CC(=O)n1cc(/C=N/NC(=O)c2ccc(Cl)cc2)c2ccccc21	15.3*	-0.6	26.3	·	-0.2
N#CCCn1cc(/C=C2\NC(=S)N(c3ccccc3)C2=O)c(-c2ccc(F)cc2)n1	10.0*	-58.0	16.6	9.0	2.6
O=C(Cc1ccc(S(=O)(=O)N2CCOCC2)s1)Nc1cc(C(F)(F)F)cc(C(F)(F)F)c1	17.3*	-8.9	-35.7	4.0	-8.1
Cc1cccc(NC(=S)NN=C2CC(C)(C)Oc3ccc(O)cc32)c1	·	·	·	-12.2	·
CCC(Nc1ccc(OC)cc1)C(=O)NN=Cc1ccc([N+](=O)[O-])cc1 (stereo not given)	·	·	·	4.6	·
C[C@H](NC(=O)c1[nH]cnc1C(=O)Nc1ccc(Cl)cc1)c1ccccc1	24.4*	1.0	-21.0	3.1	6.4
O=C1Nc2ccc(F)cc2C12Nc1ccccc1-c1nnc(SCc3ccccc3F)nc1O2 (stereo not given)	-2.5	5.3	10.8	2.7	12.4
COc1cc(C=NNC(=O)CC2C(=O)NN=C2C)ccc1O (stereo not given)	·	·	·	0.4	·
COc1cc(NC(=O)c2oc3ccccc3c2C)ccc1NC(=O)c1ccco1	24.1*	4.6	0.8	-236.7	2.0
O=[N+]([O-])c1cccc(C=NNc2ccccc2)c1	34.0*	0.6	8.1	2.3	-2.2
NC(=O)c1ccccc1NC(=O)COC(=O)CSCc1cccc(Cl)c1	-3.6	0.5	-0.3	0.7	0.4
COc1ccc(Cl)cc1NC(=O)NNC(=O)c1ccccn1	77.3*	-1.1	2.4	1.6	-2.5
CS(=O)(=O)c1ccc2nc(NC(=O)c3ccc(Cl)cc3)sc2c1	8.4	1.4	-3.2	·	-1.4
Cc1ccc(NC(=O)c2ncn(CC(=O)NCc3ccccc3)n2)cc1C	0.3	0.5	-2.4	0.7	-2.2
CC(=NNS(=O)(=O)c1ccc(Br)cc1)c1cccs1	·	·	·	4.4	·
SMILES	NR3A LBD binder	SENP1 inh	ATG4B inhibitor	UCH37 inh	NadD block
O=[N+]([O-])c1ccc(C=NNc2ncc(-c3ccccc3)cn2)cc1	·	·	·	5.1	·
O=C(Nc1cccc(F)c1)c1cc(S(=O)(=O)NCCC2=CCCCC2)ccc1F	22.4*	3.4	-8.5	3.2	-13.1
CCOc1ccc(-n2c(C)cc(/C=C3/C(=N)N4C(=NC3=O)SN=C4S(C)(=O)=O)c2C)cc1	-0.7	-97.9	22.5	-4.2	33.5*
O=C1N=c2ccccc2=C1c1sc(=S)n(NC(=O)c2ccccc2)c1O	30.9*	0.2	2.4	·	5.9
CN(C)S(=O)(=O)c1cccc(C(=O)Nc2ccc(C(=O)Nc3cccc(S(N)(=O)=O)c3)cc2)c1	21.1*	-11.0	-11.9	3.1	-2.0
COCC(=O)NCc1ccc2c(c1)cc(C)n2C	-0.1	-0.8	-10.4	2.8	1.6
O=S1(=O)c2ccccc2OC(COCc2ccccc2)CN1Cc1ccccc1 (stereo not given)	18.1*	1.0	-2.8	1.4	-2.9
COc1ccc(CCNC(=O)CSc2ccc(-c3cccs3)nn2)cc1	29.2*	-0.7	-5.1	-0.9	-5.2
COc1ccccc1C=NNC(=O)c1nnn(-c2nonc2N)c1-c1ccccc1	·	·	·	-2.8	·
O=C(CSc1nnc2c(n1)[nH]c1ccc(F)cc12)NCc1ccc(F)cc1	10.1*	-2.3	-3.8	2.0	9.7
O=C(NN=Cc1ccc(O)cc1)c1ccc(NC(=O)c2ccccc2Br)cc1	·	·	·	3.2	·
O=C1OC(c2ccccc2)=N/C1=C\C=C\c1ccco1	20.5*	-4.3	3.0	12.6	0.5
COc1cc(C=NNC(=O)c2ccc(CSc3nncn3C)cc2)cc(OC)c1O	·	·	·	7.9	·
COc1ccc(C(=O)NCCCn2ccnc2)cc1	0.7	1.4	-6.1	0.1	-1.2
O=C(O)COc1ccc(C=NNC(=O)Cc2ccc(Cl)cc2)cc1	·	·	·	4.5	·
CCN(CC)S(=O)(=O)c1cccc(-c2n[nH]c(=S)n2/N=C/c2ccc(Br)cc2)c1	22.2*	3.3	-4.3	·	18.8
Cc1cc(-c2ccc(C=Nn3cnnc3)o2)c(C)c([N+](=O)[O-])c1	·	·	·	6.9	·
CCOc1ccccc1NC(=O)CCC(=O)Nc1nnc(C2CCCCC2)s1	14.8*	0.9	-2.8	4.8	2.1
CCCCN1CC(COCc2ccccc2)Oc2cccc(F)c2S1(=O)=O (stereo not given)	14.0*	2.9	1.2	·	-1.7
NC(=NOC(=O)c1ccccc1Br)c1ccc([N+](=O)[O-])cc1	·	·	·	4.9	·
CC(=NNC(=O)C(O)(c1ccccc1)c1ccccc1)c1ccc(C)o1	·	·	·	6.6	·
COc1ccc(C=NNC(=O)c2cc(-c3ccc4c(c3)OCO4)n[nH]2)cc1OC	·	·	·	-137.4	·
NC(=S)N/N=C/c1ccc(C(F)(F)F)cc1	19.1*	0.4	-5.3	·	-0.5
CCn1nc(C(=O)Nc2ccc(S(=O)(=O)Nc3nccs3)cc2)c2ccccc2c1=O	-1.5	-2.5	-0.5	1.5	7.2
C=CCNC(=S)NCC1COc2ccccc2O1 (stereo not given)	2.0	1.0	-0.3	5.8	-5.8
Cc1cc(SCC(=O)N/N=C/c2ccc(O)cc2O)nc2ccccc12	25.5*	-4.6	-1.8	·	7.1
O=[N+]([O-])c1ccc(C=CC=Cc2ccccc2)cc1	·	-33.9	·	·	-0.3
O=C(N/N=C/c1c[nH]c2ccccc12)c1ccn(Cc2ccc(Cl)cc2Cl)n1	2.3	-0.9	13.3	·	23.7
